Measurements reported in ChEMBL document CHEMBL1127293, “Mobilization of iron by chiral and achiral anionic 3-hydroxypyrid-4-ones” (1994).

Assays:
[1] = system: Rattus norvegicus; test: Biliary excretion of iron was measured after giving intravenous dose of 0.2 mmol/kg during treatment period in rat; format: functional
Procedure, shortened: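 Female Sprague-Dawley rats, previously untreated, served as their own controls. Biliary iron collected 0.5 h for control, then 2 h after tail-vein injection (warm-water tail passage beforehand) under anesthesia; animals recovered between periods and were kept in metabolic cages with free tap water. Iron measured by atomic absorption at 248.3 nm; rate as μg Fe/h.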

[2] = system: Rattus norvegicus; test: Urinary iron excretion was measured after giving oral dose of 1 mmol/kg during treatment period in rat; format: functional, Urine
Procedure, shortened: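 Female Sprague-Dawley rats as own controls; under ether anesthesia at about 6 p.m., gavage of 1 mL Millipore water (control period) or chelator solution, 1 mL per 200 g rat. Urine collected 15 h overnight in metabolic cages separating feces, tap water ad libitum. Iron by atomic absorption at 248.3 nm; significance p ≤ 0.05.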

| Compound | biliary iron excretion [1] [µg/h] | urinary iron excretion [2] [µg/15 h] | Treatment period [1] | Treatment period [2] |
| --- | --- | --- | --- | --- |
| CSCCC(C(=O)O)n1ccc(=O)c(O)c1C (stereo not given) | 12700 | 1740 | – | – |
| Cc1c(O)c(=O)ccn1C(Cc1ccccc1)C(=O)O (stereo not given) | 8300 | 1280 | – | – |
| Cc1c(O)c(=O)ccn1C [DEFERIPRONE] | 4810 | 17300 | – | – |
| Cc1c(O)c(=O)ccn1-c1ccc(C(=O)O)cc1 | 9390 | 1110 | – | – |
| Cc1c(O)c(=O)ccn1[C@@H](C)C(=O)O | – | – | 6240 | 3840 |
| Cc1c(O)c(=O)ccn1[C@H](C)C(=O)O | – | – | 4580 | 4010 |
| Cc1c(O)c(=O)ccn1C(CO)C(=O)O (stereo not given) | 4180 | 1790 | – | – |
| Cc1c(O)c(=O)ccn1C(CC(C)C)C(=O)O (stereo not given) | 11600 | 8550 | – | – |
| Cc1c(O)c(=O)ccn1Cc1ccc(C(=O)O)cc1 | 13700 | 1550 | – | – |
| Cc1c(O)c(=O)ccn1C(CCC(=O)O)C(=O)O (stereo not given) | 1150 | 170 | – | – |
